The target of assay [1] is T1, Transcriptional enhancer factor TEF-3 (Homo sapiens, UniProt Q15561). The assay can be described thus: Inhibition of CPM binding to N-terminal His6-tagged human TEAD4 (217 to 434 residues) expressed in Escherichia coli BL21-CodonPlus (DE3)-RIPL cells preincubated for 10 mins followed by CPM addition and measured after 1 hr by fluorescence assay. To be noted: for inhibition: time 70.0 min.

In assay [2] the target is T1, Transcriptional enhancer factor TEF-3. The assay can be described thus: Inhibition of CPM binding to N-terminal His6-tagged human TEAD4 (217 to 434 residues) expressed in Escherichia coli BL21-CodonPlus (DE3)-RIPL cells at 12.5 uM preincubated for 10 mins followed by CPM addition and measured after 1 hr by fluorescence assay relative to control. To be noted: time 70.0 min.

Assay [3] has the same target. As to the kind of experiment: Inhibition of FITC-labeled palmitate tracer binding to N-terminal His6-tagged human TEAD4 (217 to 434 residues) expressed in Escherichia coli BL21-CodonPlus (DE3)-RIPL cells preincubated for 10 mins followed by FITC-labeled palmitate tracer addition and measured after 1 hr by fluorescence assay. The method, boiled down:
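FP competition in 25 mM HEPES, 150 mM NaCl, pH 6.5: serially diluted compound preincubated 10 min at room temperature with nonacylated hTEAD4, then FITC-palmitate tracer added (final 50 nM protein, 10 nM tracer); shaken 1 h at room temperature, FP at Ex/Em 485/535 nm. Tracer Kd from saturation binding.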

Experimental findings from ChEMBL document CHEMBL4665803, “Discovery of Covalent Inhibitors Targeting the Transcriptional Enhanced Associate Domain Central Pocket” (J Med Chem, 2020) are described below.

Where only a bound is given, the exact number is not on record here.

T1 sequence (Q15561 whole entry, the tested form may be a part): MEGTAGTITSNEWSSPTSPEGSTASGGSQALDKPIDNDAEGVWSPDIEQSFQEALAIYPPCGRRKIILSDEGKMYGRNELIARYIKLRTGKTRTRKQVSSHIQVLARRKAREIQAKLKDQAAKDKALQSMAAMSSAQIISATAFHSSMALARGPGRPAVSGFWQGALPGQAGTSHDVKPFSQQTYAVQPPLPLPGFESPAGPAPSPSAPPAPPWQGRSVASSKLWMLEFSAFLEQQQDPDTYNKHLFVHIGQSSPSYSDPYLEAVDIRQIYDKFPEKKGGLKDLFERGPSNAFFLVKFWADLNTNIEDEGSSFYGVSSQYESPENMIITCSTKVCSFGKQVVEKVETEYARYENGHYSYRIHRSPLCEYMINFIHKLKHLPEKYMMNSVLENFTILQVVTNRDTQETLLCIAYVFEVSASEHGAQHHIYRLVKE

In general, IC50 refers to the concentration at which inhibition is half-maximal. The inhibition is the share of the control response that was lost under treatment. In the case of `O=c1cc(CO)oc(C(Nc2ccccc2)c2ccc(F)cc2)c1O` (configuration not stated), the 50% inhibitory concentration (IC50) in assay [1] (read-out: IC50(app)) is 1900 nM; in assay [3], 300 nM. For the same compound, the inhibition in assay [2] was greater than 50%.
Take `O=c1cc(CO)oc(C(Nc2ccccn2)c2ccccc2F)c1O` (configuration not stated): the IC50 in assay [1] (read-out: IC50) turned out to be 3200 nM; in assay [1] (read-out: IC50(app)), 3200 nM; in assay [3], 300 nM. The inhibition in assay [2] was greater than 50%.
Consider `O=c1cc(CO)oc(C(Nc2nccs2)c2ccc(F)cc2)c1O` (configuration not stated), for which the IC50 in assay [1] (read-out: IC50) was determined as 43100 nM. Besides, in assay [2], the inhibition was greater than 50%.
As for `O=c1cc(CO)oc(C(NCc2ccccc2)c2ccccc2)c1O` (configuration not stated), the IC50 in assay [1] (read-out: IC50(app)) was determined as 4000 nM; in assay [3], 400 nM. The inhibition in assay [2] was greater than 50%.
Consider `O=c1cc(CO)oc(C(Nc2ccccn2)c2cccnc2)c1O` (configuration not stated), for which the IC50 in assay [1] (read-out: IC50(app)) was greater than 100000 nM; in assay [3] it was 14700 nM. Besides, the inhibition in assay [2] is greater than 50%.
Consider `O=c1cc(CO)oc(C(Nc2cccc(F)c2)c2ccccn2)c1O` (configuration not stated), for which the IC50 in assay [1] (read-out: IC50) was determined as 8700 nM. Moreover, the inhibition in assay [2] is greater than 50%.
With `Cc1ccnc(NC(c2ccccc2)c2oc(CO)cc(=O)c2O)c1` (configuration not stated), the IC50 in assay [1] (read-out: IC50(app)) was found to be 2400 nM; in assay [3], 300 nM. Moreover, in assay [2], the inhibition is greater than 50%.
As to `CC(C)NC(c1ccccc1)c1oc(CO)cc(=O)c1O` (configuration not stated), the IC50 was determined as 16800 nM in assay [1] (read-out: IC50(app)) and 1500 nM in assay [3]. In addition, the inhibition in assay [2] was greater than 50%.
For `O=C(O)c1ccccc1Nc1cccc(C(F)(F)F)c1`, the inhibition entry in assay [1] was “Dose-dependent effect”.
Consider `O=c1cc(CO)oc(C(Nc2ccccc2)C2CCCCC2)c1O` (configuration not stated), for which the IC50 in assay [1] (read-out: IC50(app)) is greater than 100000 nM; in assay [3], 22600 nM. For the same compound, in assay [2], the inhibition was greater than 50%.
In the same order, the values of `O=c1cc(CO)oc(C(Nc2ccccc2)c2ccc3ccccc3c2)c1O` (configuration not stated) are 1100 nM, 200 nM and greater than 50%.
In the case of `O=c1cc(CO)oc(C(Nc2nc3ccccc3[nH]2)c2ccccc2)c1O` (configuration not stated), the results for the IC50 in assay [1] (read-out: IC50(app)) and in assay [3] were greater than 100000 nM and 6400 nM, respectively. Also, the inhibition in assay [2] is greater than 50%.
For `Cc1ccc(C(Nc2ccccc2)c2oc(CO)cc(=O)c2O)cc1` (configuration not stated) the same measures were 1300 nM, 200 nM and greater than 50%.
Consider `O=c1cc(CO)oc(CN2CCN(c3ccccn3)CC2)c1O`, for which the half-inhibitory concentration (IC50) in assay [1] (read-out: IC50) was greater than 100000 nM. The inhibition in assay [2] is less than 50%.
`O=c1cc(CO)oc(CNc2ccccc2)c1O`: the results for the IC50 in assay [1] (read-out: IC50(app)) and in assay [3] were greater than 100000 nM and 36400 nM, respectively. Further, the inhibition in assay [2] is greater than 50%.
As for `O=c1cc(CO)oc(C(Nc2ccccc2)c2ccccc2F)c1O` (configuration not stated), the results for the IC50 in assay [1] (read-out: IC50(app)) and in assay [3] were 700 nM and 100 nM, respectively. The inhibition in assay [2] is greater than 50%.
For `O=c1cc(CO)oc(C(Nc2cccc(F)c2)c2ccccc2)c1O` (configuration not stated) the same measures were 1500 nM, 200 nM and greater than 50%.
In the same order, the values of `O=c1cc(CO)oc(C(Nc2ncccn2)c2ccccc2)c1O` (configuration not stated) are greater than 100000 nM, 13400 nM and greater than 50%.
For `NC(=O)c1ccc(NC(c2ccccc2)c2oc(CO)cc(=O)c2O)cc1` (configuration not stated), the figures for the concentration for half-maximal inhibition (IC50) in assay [1] (read-out: IC50(app)) and in assay [3] were 1700 nM and 300 nM, respectively. In addition, the inhibition in assay [2] is greater than 50%.
For the compound `NC(=O)c1ccc(C(Nc2ccccc2)c2oc(CO)cc(=O)c2O)cc1` (configuration not stated), the IC50 amounted to 1500 nM in assay [1] (read-out: IC50(app)) and 300 nM in assay [3]. In assay [2], the inhibition was greater than 50%.
With `CCCCCCCCCCCCCCCC(=O)O`, the inhibition entry in assay [1] is “Dose-dependent effect”.
For the compound `CCOC(=O)C1CCCN(Cc2oc(CO)cc(=O)c2O)C1` (configuration not stated), the half-inhibitory concentration (IC50) in assay [1] (read-out: IC50) is greater than 100000 nM. In assay [2], the inhibition is less than 50%.
`O=C(O)c1cccnc1Nc1cccc(C(F)(F)F)c1` [NIFLUMIC ACID]: the IC50 in assay [1] (read-out: IC50(app)) came out at 41900 nM; in assay [3], 5900 nM. Further, the inhibition entry in assay [1] is “Dose-dependent effect”.
Consider `CSCC[C@H](NCc1oc(CO)cc(=O)c1O)C(=O)O`, for which the IC50 in assay [1] (read-out: IC50) was greater than 100000 nM. For the same compound, the inhibition in assay [2] was less than 50%.
With `O=C(CCl)c1ccccc1Nc1cccc(C(F)(F)F)c1`, the IC50 stood at 800 nM in assay [1] (read-out: IC50(app)) and 14100 nM in assay [3]. Besides, in assay [1], the inhibition entry was “Dose-dependent effect”.
